Activity, EC50 and inhibition data for 29 compounds are collected here from ChEMBL document CHEMBL1681647, “Targeting bacterial biofilms: design of a terpenoid-like library as non-toxic anti-biofilm compounds” (Bioorg Med Chem Lett, 2011).

Molecules are shown by their SMILES. Calls of active or inactive are those of the source. The rule behind the calls is not given here.

Test [1] has as its system Pseudoalteromonas sp. D41. The test can be described thus: Antibiofilm activity in Pseudoalteromonas sp. D41 assessed as bacterial adhesion at 500 uM after 15 mins using DAPI staining by micro-plate fluorescence reader. The test is classed as functional. Particulars: in the assay text read “15 h” for “15 mins”. In short, it runs like this:
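Single-concentration screen at 500 in triplicate. D41 was grown in VNSS at 20 °C to stationary phase, then resuspended in artificial sea water at OD600 0.2–0.4. Incubation was 15 h at 20 °C with an ASW adhesion control. Wells were NaCl-washed and fixed in 2% formaldehyde for 90 min at 4 °C, then DAPI-stained. Fluorescence of the ethanol-solubilized dye was read at 380 nm excitation and 495 nm emission.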

In test [2] the test system is Pseudoalteromonas sp. D41. The test can be described thus: Antibiofilm activity in Pseudoalteromonas sp. D41 assessed as bacterial adhesion after 15 h using DAPI staining by micro-plate fluorescence reader. The settings on record: Pseudoalteromonas sp. D41, 15 h.
The subject of test [3] is Pseudoalteromonas sp. D41. The test can be described thus: Antibacterial activity against Pseudoalteromonas sp. D41 assessed as inhibition of bacterial growth up to 100 uM. The test is classed as functional. Summed up:
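Growth assay with D41 grown in VNSS at 20 °C, shaken at 120 rpm and sampled in exponential phase, then subcultured at OD600 0.1. Compound was added at concentrations from 1 to 100 in triplicate, with a growth control and a solvent (DMSO or methanol) control. Plates were shaken at 120 rpm at 20 °C and OD600 was read hourly.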

In test [4] the test system is Pseudoalteromonas sp. D41. Kind of test: Antibiofilm activity in Pseudoalteromonas sp. D41 assessed as bacterial adhesion at 500 uM after 15 h using DAPI staining by micro-plate fluorescence reader.

Consider `CC(C)=CCC/C(C)=C/COCc1cn(-c2ccc(O)cc2)nn1`, for which the Activity in test [1] is >90%.
On the same count and under the same terms, the same measure for `COc1cc(-n2cc(COC/C=C(\C)CCC=C(C)C)nn2)cc(OC)c1OC`: 36%.
Regarding `CC(C)=CCC/C(C)=C/COCc1cn(-c2ccc(C(=O)O)cc2)nn1`, the Activity in test [1] amounted to 39%.
`COc1ccc(-c2cn(C/C=C(\C)CC/C=C(\C)CCC=C(C)C)nn2)cc1`: the Activity in test [1] was determined as 46%.
Consider `COc1cc(OC)cc(-n2cc(COC/C=C(\C)CCC=C(C)C)nn2)c1`, for which the Activity in test [1] is recorded as 76%.
On the same count and under the same terms, the result for `CC(C)=CCC/C(C)=C/CC/C(C)=C/COCc1cn(-c2ccc(C(=O)O)cc2)nn1` reads >90%; that for `COc1cccc(-c2cn(C/C=C(\C)CCC=C(C)C)nn2)c1`, 90%.
On to `COc1cccc(-n2cc(COC/C=C(\C)CCC=C(C)C)nn2)c1`, for which the EC50 (as a rule, the midpoint of the concentration-response curve) in test [2] turned out to be 103 µM. Moreover, the inhibition entry in test [3] is “inactive”. For the same compound, the Activity in test [1] came to 19%.
With `CC(C)=CCC/C(C)=C/CC/C(C)=C/Cn1cc(-c2cccc(O)c2)nn1`, in test [1], the Activity is listed as 34%.
Still for that read-out and setting: the result for `COc1cc(OC)cc(-c2cn(C/C=C(\C)CCC=C(C)C)nn2)c1` reads 90%.
For `COc1ccccc1-n1cc(COC/C=C(\C)CCC=C(C)C)nn1`, in test [2], the EC50 turned out to be 166 µM. For the same compound, in test [1], the Activity was 29%.
On the same counts, the results for `CC(C)=C[C@@H](O)C/C(C)=C/CC/C(C)=C/CC/C(C)=C/CO` [ELEGANEDIOL] are 224 µM and 14%.
`COc1cccc(-n2cc(COC/C=C(\C)CC/C=C(\C)CCC=C(C)C)nn2)c1`: the EC50 in test [2] was 198 µM. In addition, the Activity in test [1] was determined as 25%.
As for `CC(C)=CCC/C(C)=C/Cn1cc(-c2cccc(O)c2)nn1`, the Activity in test [1] was found to be 30%.
As for `COc1cc(OC)cc(-c2cn(C/C=C(\C)CC/C=C(\C)CCC=C(C)C)nn2)c1`, in test [2], the EC50 turned out to be 71 µM. Also, the Activity in test [1] was found to be 0%.
Turning to `CC(C)=CCC/C(C)=C/CC/C(C)=C/COCc1cn(-c2cccc(O)c2)nn1`, the Activity in test [1] is >90%.
Turning to `COc1cccc(-c2cn(C/C=C(\C)CC/C=C(\C)CCC=C(C)C)nn2)c1`, in test [4], the Activity came to 15%.
In the case of `CC(C)=CCC/C(C)=C/COCc1cn(-c2cccc(C(=O)O)c2)nn1`, the concentration giving a half-maximal response (EC50) in test [2] was determined as 74 µM. Moreover, in test [3], the inhibition entry was “inactive”. Besides, the Activity in test [1] was 32%.
On to `COc1ccc(-n2cc(COC/C=C(\C)CCC=C(C)C)nn2)cc1`, for which, in test [2], the EC50 came to 276 µM. In test [1], the Activity turned out to be 20%.
In the case of `COc1cc(OC)cc(-n2cc(COC/C=C(\C)CC/C=C(\C)CCC=C(C)C)nn2)c1`, in test [1], the Activity amounted to 76%.
For the compound `CC(C)=CC(=O)C/C(C)=C/CC/C(C)=C/CC/C(C)=C/CO` [ELEGANOLONE], the concentration giving a half-maximal response (EC50) in test [2] worked out at 174 µM. Further, the Activity in test [1] stood at 17%.
Regarding `CC(C)=CCC/C(C)=C/COCc1cn(-c2cccc(O)c2)nn1`, the Activity in test [1] is 55%.
Same read-out and setting: the same measure for `COc1ccc(-c2cn(C/C=C(\C)CCC=C(C)C)nn2)cc1`: 3%; for `COc1cc(-n2cc(COC/C=C(\C)CC/C=C(\C)CCC=C(C)C)nn2)cc(OC)c1OC`: 50%; for `CC(C)=CCC/C(C)=C/CC/C(C)=C/COCc1cn(-c2ccc(O)cc2)nn1`: 73%.
For `CC(C)=CCC/C(C)=C/CC/C(C)=C/COCc1cn(-c2cccc(C(=O)O)c2)nn1`, the Activity in test [1] was >90%.
With `COc1ccccc1-c1cn(C/C=C(\C)CCC=C(C)C)nn1`, the Activity in test [1] is 90%.
For `COc1ccccc1-n1cc(COC/C=C(\C)CC/C=C(\C)CCC=C(C)C)nn1`, the Activity in test [1] stood at 35%.
Consider `COc1ccc(-n2cc(COC/C=C(\C)CC/C=C(\C)CCC=C(C)C)nn2)cc1`, for which the 50% effective concentration (EC50) in test [2] was 117 µM. Besides, the Activity in test [1] stood at 24%.
